According to ChEMBL document CHEMBL3872262, “Synthesis of novel C4-benzazole naphthalimide derivatives with potent anti-tumor properties against murine melanoma” (Bioorg Med Chem, 2017):
Activity calls are given as the source filed them. The calls are words filed in the database; no cut-off is given here.

Key:
[1] = Cytotoxicity against mouse B16F10 cells measured after 2 days by MTS assay; conditions: B16-F10, 48 h
[2] = species on record: Homo sapiens; test: Inhibition of topoisomerase 2 (unknown origin) assessed as DNA intercalation at 10 uM using supercoiled pHOT-1 DNA as substrate measured after 30 mins by agarose gel electrophoresis
Procedure, shortened: (§1)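 Topoisomerase II drug screening kit. Supercoiled pHOT-1 plasmid incubated with topoisomerase II enzyme plus compound at 37 °C for 30 min, with 100 μM etoposide as positive control. Stopped with 10% SDS, then proteinase K for 15 min at 37 °C. Run on 1% agarose gel, stained with EtBr and viewed under UV.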

[3] = tested on: Mus musculus; test: Toxicity in C57BL/6 mouse assessed as change in body weight at 2 mg/kg, ip administered daily for 9 days measured during compound dosing; format: organism-based; conditions: in vivo, 216 h
Procedure, shortened: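 Female C57BL/6 mice, n=5/group, given 2 mg/kg ip daily in 5% DMSO vehicle, with a vehicle control group. Body weights recorded on set days over a 9-day study.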

[4] = tested on: B16-F10; test: Antitumor activity against mouse B16F10 cells implanted in C57BL/6 mouse assessed as reduction in lung metastasis at 2 mg/kg, ip administered daily for 1 to 14 days by microscopic method; format: functional, organism-based
Procedure, shortened: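 Female C57BL/6 mice, 6–8 weeks old, injected via tail vein with 2x10^5 B16F10 cells on day 0. Dosing 2 mg/kg ip daily on days 1–14, in 5% DMSO vehicle, with a vehicle control group. Total black lung nodules counted under microscopy on day 14, n=11/group.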

[5] = species on record: Homo sapiens; test: Inhibition of topoisomerase 2 (unknown origin) assessed as DNA intercalation at 100 uM using supercoiled pHOT-1 DNA as substrate measured after 30 mins by agarose gel electrophoresis; procedure, shortened: as §1

Row | SMILES | IC50 [1] | inhibition [2] | Activity [3] | Activity [4] | inhibition [5]
1 | CN(C)CCN1C(=O)c2cccc3c(-c4nc5ccccc5o4)ccc(c23)C1=O | 7.8 µM | Active | Non-Toxic | Active | 
2 | CN(C)CCN1C(=O)c2cccc3cc(N)cc(c23)C1=O [AMONAFIDE] | 6.7 µM |  |  |  | 
3 | CN(C)CCN1C(=O)c2cccc3c(-c4nc5ccccc5s4)ccc(c23)C1=O | 4.5 µM | Active | Non-Toxic | Active | Active
